In ChEMBL document CHEMBL1132158, “4-[[2-(1-Methyl-2-pyrrolidinyl)ethyl]thio]phenol hydrochloride (SIB-1553A): a novel cognitive enhancer with selectivity for neuronal nicotinic acetylcholine receptors” (J Med Chem, 1999) one finds Activity and Efficacy data, which are given here for five compounds.

Format in all cases: functional
The subject of assay [1] is Rattus norvegicus. Put plainly: Acetylcholine release data in […] rats when compound was administered subcutaneously at dose of 40 mg/kg. The following applies: route subcutaneous. Put shortly:
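In vivo acetylcholine release from hippocampus of freely moving Sprague–Dawley rats after subcutaneous dosing. […] Mean ± SEM of 2–6 independent experiments, compared against saline control by two-way repeated measures ANOVA with Student–Newman–Keuls post-hoc test.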

Assay [2] is filed under the species Rattus norvegicus. The experiment in a line: In vitro efficacy to stimulate [3H]NE in rat hippocampus. In a few lines: (§1)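 Release of [3H]DA (striatum) or [3H]NE (hippocampus, prefrontal cortex) from rat brain slice preparations stimulated by test compound at 300 μM. […] Mean ± SD of 3–6 experiments.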
The species entered for assay [3] is Rattus norvegicus. The experiment in a line: In vitro efficacy to stimulate [3H]NE in rat prefrontal cortex membrane slice. In a few lines:
as §1

The species entered for assay [4] is Rattus norvegicus. The experiment in a line: In vitro efficacy to stimulate the release of [3H]dopamine from rat striatal slices. In a few lines: as §1
For assay [5], the system named is Rattus norvegicus. Put plainly: Acetylcholine release data in […] rats when compound was administered subcutaneously at dose of 40(mg/Kg).
The species entered for assay [6] is Rattus norvegicus. Put plainly: In vitro efficacy to stimulate [3H]-dopamine from brain slice preparations. Put shortly: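 Striatal brain slices stimulated with test compound at 300 μM; [3H]dopamine release measured. […] Mean ± SD of 3–6 experiments.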

In the assay on Rattus norvegicus [1], `CN1CCC[C@@H]1CCSc1ccc(O)cc1` gave an Activity of 10. Further, the Efficacy in the assay listed under Rattus norvegicus [2] turned out to be 0.2; in the assay listed under Rattus norvegicus [3] it was 0.3; in the assay filed under Rattus norvegicus [4], 4.1.
In the assay with Rattus norvegicus [5], `CN1CCCC1CCSc1ccccc1` (configuration not stated) returned an Activity of 0.6. Further, the Efficacy in the assay filed under Rattus norvegicus [6] came out at 1.5.
`CN1CCC[C@H]1CCSc1ccc(O)cc1` came in with an Activity in the assay on Rattus norvegicus [1] of 13. For the same compound, the values for the Efficacy in the assay filed under Rattus norvegicus [2], in the assay filed under Rattus norvegicus [3] and in the assay filed under Rattus norvegicus [4] were 0.3, 0.35 and 4.3, respectively.
With `CN1CCCC1CCSc1ccc(O)cc1` (configuration not stated), the Activity in the assay with Rattus norvegicus [1] is recorded as 12. Also, the Efficacy in the assay filed under Rattus norvegicus [2] was 0.2; in the assay filed under Rattus norvegicus [3], 0.6; in the assay filed under Rattus norvegicus [4] it was 6.5.
For the compound `CN1CCC[C@H]1c1cccnc1` [NICOTINE], the Efficacy in the assay filed under Rattus norvegicus [2], in the assay filed under Rattus norvegicus [3] and in the assay listed under Rattus norvegicus [4] was 1 in each case.
